Screens: PubChem BioAssay, Sanford-Burnham Center for Chemical Genomics
Scp-1 inhibitor = blocks human Scp-1 phosphatase activity. Q9GZU7. Recombinant Scp1, phosphopeptide, malachite green phosphate absorbance. inhibition, % at 20 µM. 0.88% of 340,000 active;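 active = inhibition above about 50% at 20 µM, limit read from the data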;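 note: plate controls were DMSO wells with enzyme for no effect and wells lacking enzyme for full effect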
Target sequence (Q9GZU7 76-261 limits assumed): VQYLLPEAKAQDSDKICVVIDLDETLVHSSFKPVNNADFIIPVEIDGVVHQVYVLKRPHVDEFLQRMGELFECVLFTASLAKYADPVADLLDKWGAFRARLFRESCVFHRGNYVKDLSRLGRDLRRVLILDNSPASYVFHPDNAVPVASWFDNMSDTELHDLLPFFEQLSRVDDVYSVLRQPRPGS
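Material – SCP-1 phosphatase catalytic domain, residues 76-261 · Buffer or medium – Acidic Tris acetate buffer with magnesium and detergent · Also added – Phospho 17-mer peptide substrate · Compound – single 20 µM dose, 1% DMSO · Times – 45 min room-temperature reaction, 5 min colour, 30 min stabiliser · Technique – Phosphate-binding colour reagent, absorbance read at 630 nm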
LMPTP block = LMPTP (human) inhibition; recombinant LMPTP-A, OMFP fluorogenic substrate, fluorescence intensity; AID 651560; P24666; 0.22% of 360,000 active; inhibition, % at 20 µM;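 active = compounds that cut the enzyme signal by at least half of the control window in the single-dose screen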;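 note: plate controls were DMSO wells with enzyme plus substrate for no effect and substrate without enzyme for full effect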
Target sequence (P24666 whole entry, looked up): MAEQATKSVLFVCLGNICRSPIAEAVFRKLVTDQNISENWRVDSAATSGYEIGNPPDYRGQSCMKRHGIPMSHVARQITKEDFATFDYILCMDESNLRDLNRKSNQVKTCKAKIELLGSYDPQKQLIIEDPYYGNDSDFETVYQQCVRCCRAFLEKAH
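Assay system: LMPTP-A enzyme. Input: 0.625 nM LMPTP-A final. Probe or stimulus: 400 µM OMFP. Compound dosing: single 20 µM dose. Schedule: 50 min dark incubation at room temperature. Detection: fluorescence intensity of OMFP turnover product. Read-out: percent inhibition versus substrate-only and uninhibited controls. Benchmarks: no-enzyme low control, uninhibited high control.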
SUMO1 PPI mod = modulators of human SUMO1-mediated protein-protein interactions; inhibition, % at 20 µM; P63165; AID 602429; 0.33% of 360,000 active; SUMO1 binding to a labelled peptide, TR-FRET, 1 h; in the data active = inhibition above about 37%
Target sequence (P63165 whole entry, looked up): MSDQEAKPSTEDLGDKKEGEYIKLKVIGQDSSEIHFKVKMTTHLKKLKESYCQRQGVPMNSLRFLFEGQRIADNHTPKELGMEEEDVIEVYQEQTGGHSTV
NadD block = inhibitors of Staphylococcus aureus NadD; AID 602399; inhibition, % at 20 µM; 0.78% of 360,000 active; purified NadD enzyme, colorimetric absorbance read-out; in the data active = inhibition above about 26%
STEP inh = STEP (human) phosphatase inhibition; 0.25% of 360,000 active; inhibition, % at 20 µM; P54829; recombinant STEP, OMFP fluorogenic substrate, fluorescence;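 active = inhibition at 20 µM, scaled per plate between control wells, above about 37%, limit read from the data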;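 note: 0% = DMSO with enzyme and substrate and 100% = substrate only without enzyme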
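System: isolated STEP enzyme; schedule: 20 min enzyme reaction at room temperature, protected from light; medium: Bis-Tris buffer pH 6.0, 2.5 mM DTT, 0.005% Tween 20; signal: fluorescence, 480/540 nm; dosing: single compound dose of 20 µM, 1% DMSO final; also added: OMFP substrate, 25 µM final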
DNMT1 inh = inhibitors of human DNMT1 | P26358 | DNMT1 molecular beacon, Hinp1I cleavage, fluorescence | inhibition (reported as % activation of signal), % at 10 µM | 0.83% of 360,000 active | AID 588458; in the data active = inhibition above about 50%
* hit, by the source's call; i = inactive; . = no result given; + = active, no number. Only some compounds are listed: those with a hit (about 2.4% of all), similar ones and a draw of the others.

SMILES | Scp-1 inhibitor | LMPTP block | SUMO1 PPI mod | NadD block | STEP inh | DNMT1 inh
COc1ccc(NC(=O)c2c[nH]c(=O)n(-c3ccc(C)c(C)c3)c2=O)c(OC)c1 | -10 | -4 | 43* | -2 | -7 | 30
O=C(OCC(=O)N1CCN(C(=O)c2ccco2)CC1)c1cc(-c2ccco2)nc2ccccc12 | 87* | 60* | 26 | 44* | 79* | 97*
CCN=C1NN=C(c2cc(C)n(CCc3ccccc3)c2C)CS1 | 15 | 6 | 23 | 17 | 0 | 4
CC(=O)OC(C)C1C2=C(C(=O)CC1(C)O)C(=O)c1c(ccc(-c3ccc4c(c3O)C(=O)C3=C(C4=O)C(C(C)OC(C)=O)C(C)(O)CC3=O)c1O)C2=O (centres undefined) | 2 | 2 | 21 | 45* | 5 | -16
CC(=O)c1c(C)[nH]c(C(=O)OCC(=O)Nc2ccc3[nH]c(=O)[nH]c3c2)c1C | -7 | 0 | 61* | 0 | 0 | -13
CCOC(=O)c1ccc(Nc2cc(C)nc(-c3ccccc3O)n2)cc1 | 0 | 2 | 31 | 1 | -2 | 4
CN(C)c1nc(Cl)cc(N2CCOCC2)n1 | -2 | 0 | -3 | -3 | -2 | 0
N#C/C(=C\c1ccc(-c2cccc([N+](=O)[O-])c2)o1)C(=O)N1CCOCC1 | 0 | 2 | -20 | -4 | -1 | 1
NC(=O)C1CCN(C(=S)c2ccc(-c3ccc(Br)cc3)o2)CC1 | -3 | -1 | -7 | -7 | 95* | -1
CCOC(=O)c1c2c3c(cccc3n(C)c1=O)C(=O)c1ccccc1-2 | -5 | 1 | -17 | -10 | 3 | 2
CS(=O)(=O)N1CCc2cc(S(=O)(=O)N3CCCCC3)ccc21 | -4 | -1 | -2 | -3 | 2 | -2
CCC(C)c1ccccc1N1CC(C(=O)Nc2ccc(C)c(S(=O)(=O)N3CCOCC3)c2)CC1=O (centres undefined) | -11 | 0 | -5 | -5 | -2 | -4
CCOC1=CC2=C(C(=O)C(Cl)=CC2=O)[C@@H]2CN(S(=O)(=O)c3ccc(C)cc3)[C@@H](c3ccccc3)[C@H]12 | . | 11 | -5 | 37* | 1 | -58
CCCN1C(=O)C(=O)N(CC(=O)c2cc(C)n(C3CC3)c2C)C1=O | -2 | 1 | -19 | -6 | -1 | 1
CC1CCN(C(=O)CSc2nnc(-c3ccccc3F)o2)CC1 | -4 | -1 | 54* | -1 | 2 | 0
COc1ccc(NC(=O)Nc2ccc3c(c2)C(=O)N([C@H](C)CO)C[C@H](C)[C@@H](CN(C)C(=O)NC2CCCCC2)O3)cc1 | 4 | -2 | -1 | 3 | 0 | 2
N#Cc1c(-c2ccccc2)nc(SCC(=O)N2c3ccccc3Sc3ccccc32)[nH]c1=O | -2 | 4 | 47* | 22 | -4 | 5
Cc1cccc(CN2CCCC(C(=O)N3CCc4ccccc4C3)C2)c1 (centres undefined) | 0 | -2 | -1 | -5 | -1 | 0
COc1ccc(Cl)cc1C(=O)NC(=S)Nc1cc(-c2nc3ccccc3[nH]2)ccc1C | 10 | 5 | 2 | 34* | 13 | -13
COC(=O)c1ccccc1-c1c2ccc(=N)cc-2oc2cc(N)ccc12 | 5 | i | i | 6 | i | +
Cc1ccc(Cn2ncn(-c3ccccc3)c2=O)cc1 | -11 | -1 | 3 | -9 | -2 | -2
O=C(Cc1cccs1)Nc1ccc(-c2nnn(CC(=O)N3CCOCC3)n2)cc1 | 79* | . | . | . | . | .
COc1ccccc1NC(=O)c1cc2cc(Br)ccc2cc1O | 39 | 9 | -4 | 30* | 17 | -9
CC1(OC(=O)c2cccs2)C(=O)C=C2C=C3CCCN3C=C2C1=O (centres undefined) | 55* | 11 | 23 | 14 | 9 | 100*
COc1ccc(NC(=S)N/N=C/c2cccn2Cc2ccc(F)cc2Cl)cc1 | -3 | 2 | -3 | 8 | 0 | -4
Cc1ccc(C(=O)NCC(=O)OCC(=O)NC2CCCC(C)C2C)s1 (centres undefined) | 6 | 1 | 1 | 1 | 5 | 4
Cc1ccc(CNC(=O)c2ccc(N3CCC4(CC3)CC(c3cccc(Br)c3)=NO4)c([N+](=O)[O-])c2)cc1 | -11 | 2 | -1 | 10 | 4 | 2
C=CCc1cccc2cc(C(=O)NCc3cccnc3)c(=O)oc12 | -4 | 52* | -19 | 23 | 1 | 2
N#Cc1cn(-c2ccccc2)nc1-c1ccccc1 | 20 | 1 | 45* | -1 | -1 | 4
